ChEMBL document CHEMBL1134354, “Anti-AIDS agents. 42. Synthesis and anti-HIV activity of disubstituted (3'R,4'R)-3',4'-di-O-(S)-camphanoyl-(+)-cis-khellactone analogues” (J Med Chem, 2001)
The source made the active and inactive calls. The calls are words filed in the database; no cut-off is given here.

What was measured:
H9 [1] = experiment: Toxicity was determined in H9 lymphocytes; assay type: functional, cell-based; settings: Homo sapiens
Method in brief: (§1)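 They were infected with HIV-1 at a moi of 0.1–0.01 for 4 h, washed three times, and then cultured for 4 days with graded drug concentrations; AZT was run as a control. Day-4 cell-free supernatant p24 was measured by ELISA. Toxicity was measured by Coulter counts of mock-infected cells.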

[2] = Therapeutic index is the ratio of IC50 to EC50 in H9 lymphocytes; assay type: cell-based; settings: human, read-out: TI; method in brief: as §1
H9 [3] = experiment: Inhibitory activity against HIV-1 replication in H9 lymphocytes; assay type: functional, cell-based; settings: Homo sapiens; method in brief: as §1
H9 [4] = experiment: Inhibitory activity against HIV-1 replication in H9 lymphocytes; NS= no suppression; assay type: functional, cell-based; settings: Homo sapiens; method in brief: as §1

SMILES | IC50 (H9 [1]) [nM] | selectivity ratio [2] | EC50 (H9 [3]) [nM] | NS (H9 [4])
Cc1cc2c(c3oc(=O)cc(C)c13)[C@@H](OC(=O)C13CCC(C)(C(=O)O1)C3(C)C)[C@@H](OC(=O)C13CCC(C)(C(=O)O1)C3(C)C)C(C)(C)O2 (stereo partly drawn) | > 154000 | > 36800 | 4.19 | 
Cc1c(-c2ccccc2)c(=O)oc2c3c(ccc12)OC(C)(C)[C@H](OC(=O)C12CCC(C)(C(=O)O1)C2(C)C)[C@@H]3OC(=O)C12CCC(C)(C(=O)O1)C2(C)C (stereo partly drawn) | > 140000 | > 3.2 | 43700 | 
Cc1c(Cl)c(=O)oc2c3c(ccc12)OC(C)(C)[C@H](OC(=O)C12CCC(C)(C(=O)O1)C2(C)C)[C@@H]3OC(=O)C12CCC(C)(C(=O)O1)C2(C)C (stereo partly drawn) | 104000 | 51700 | 2.01 | 
Cc1c(C)c2ccc3c(c2oc1=O)[C@@H](OC(=O)C12CCC(C)(C(=O)O1)C2(C)C)[C@@H](OC(=O)C12CCC(C)(C(=O)O1)C2(C)C)C(C)(C)O3 (stereo partly drawn) | > 154000 | > 80200 | 1.92 | 
Cc1cc2c(c3oc(=O)cc(C(C)C)c13)[C@@H](OC(=O)C13CCC(C)(C(=O)O1)C3(C)C)[C@@H](OC(=O)C13CCC(C)(C(=O)O1)C3(C)C)C(C)(C)O2 (stereo partly drawn) | > 147000 |  |  | inactive
Cc1cc2c(C)cc3c(c2oc1=O)[C@@H](OC(=O)C12CCC(C)(C(=O)O1)C2(C)C)[C@@H](OC(=O)C12CCC(C)(C(=O)O1)C2(C)C)C(C)(C)O3 (stereo partly drawn) | > 154000 | > 16900 | 9.1 | 
Cc1cc(=O)oc2c3c(cc(OCc4ccccc4)c12)OC(C)(C)[C@H](OC(=O)C12CCC(C)(C(=O)O1)C2(C)C)[C@@H]3OC(=O)C12CCC(C)(C(=O)O1)C2(C)C (stereo partly drawn) | 135000 | 87.7 | 1540 | 
CC1(C)Oc2ccc3ccc(=O)oc3c2[C@@H](OC(=O)C23CCC(C)(C(=O)O2)C3(C)C)[C@H]1OC(=O)C12CCC(C)(C(=O)O1)C2(C)C (stereo partly drawn) |  | 137000 | 0.256 | 
COc1cc2c(c3oc(=O)cc(C)c13)[C@@H](OC(=O)C13CCC(C)(C(=O)O1)C3(C)C)[C@@H](OC(=O)C13CCC(C)(C(=O)O1)C3(C)C)C(C)(C)O2 (stereo partly drawn) | > 150000 | > 2.08e+07 | 0.00721 | 
CC1(C)Oc2ccc3c4c(c(=O)oc3c2[C@@H](OC(=O)C23CCC(C)(C(=O)O2)C3(C)C)[C@H]1OC(=O)C12CCC(C)(C(=O)O1)C2(C)C)CCCC4 (stereo partly drawn) | > 148000 | > 69800 | 2.12 | 
